From ChEMBL document CHEMBL5712910, “Histone methyltransferases EHMT1 and EHMT2 (GLP/G9A) maintain PARP inhibitor resistance in high-grade serous ovarian carcinoma” (Clin Epigenetics, 2019)
The source made the active and inactive calls. The calls are words filed in the database; no cut-off is given here.

Tests used:
Olaparib-resistant PEO1 [1] = assay: Antitumor activity against human Olaparib-resistant PEO1 cells assessed as H3K9me2 protein level for 72 hrs by immunoblot analysis; type: functional, cell-based
Summary of the method: (§1)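 PEO1-OR cells treated 72 h with DMSO or UNC0642 at two-fold dilutions from 2 μM to 125 nM. Histone extracts immunoblotted for H3K9me2, with H3K27me3 as a specificity check; densitometry normalized to total H3. For immunofluorescence, cells were fixed on coverslips in 4% paraformaldehyde and permeabilized with 0.2% Triton X-100, with DAPI counterstain.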

Olaparib-resistant PEO1 [2] = assay: Antitumor activity against human Olaparib-resistant PEO1 cells assessed as H3K9me2 protein level at 500 nM for 72 hrs by immunofluorescence analysis; type: functional, cell-based; summary of the method: as §1
Olaparib-resistant PEO1 [3] = assay: Induction of cell cycle arrest in human Olaparib-resistant PEO1 cells assessed as accumulation of cells in G2 phase pretreated for 72 hrs by UNC0642 follwed by compound addition at 1 uM incubated for 72 hrs by propidium iodide staining based flow cytometry analysis (reference value: 23.2 %); type: functional
Olaparib-resistant PEO1 [4] = assay: Induction of cell cycle arrest in human Olaparib-resistant PEO1 cells assessed as accumulation of cells in S phase pretreated for 72 hrs by UNC0642 follwed by compound addition at 1 uM incubated for 72 hrs by propidium iodide staining based flow cytometry analysis (reference value: 21.9%); type: functional
Olaparib-resistant PEO1 [5] = assay: Induction of cell cycle arrest in human Olaparib-resistant PEO1 cells assessed as accumulation of cells in G1 phase pretreated for 72 hrs by UNC0642 follwed by compound addition at 1 uM incubated for 72 hrs by propidium iodide staining based flow cytometry analysis (reference value: 52.9%); type: functional
Olaparib-resistant PEO1 [6] = assay: Inhibition of EHMT1/2 in human Olaparib-resistant PEO1 cells assessed as reduction in Cyclin A protein level at 1 uM for 72 hrs by immunoblot analysis; type: functional, cell-based
Summary of the method: (§2)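 PEO1-OR cells were treated with olaparib and/or UNC0642 as for the cell-cycle experiment. Total RIPA lysates were immunoblotted for cell-cycle proteins, and band intensity was normalized to actin, relative to the non-pretreated control.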

Olaparib-resistant PEO1 [7] = assay: Inhibition of EHMT1/2 in human Olaparib-resistant PEO1 cells assessed as reduction in Cyclin B1 protein level at 1 uM for 72 hrs by immunoblot analysis; type: functional, cell-based; summary of the method: as §2
Olaparib-resistant PEO1 [8] = assay: Inhibition of EHMT1/2 in human Olaparib-resistant PEO1 cells assessed as reduction in total CDC25C protein level at 1 uM for 72 hrs by immunoblot analysis; type: functional, cell-based; summary of the method: as §2
[9] = target: T1, Histone-lysine N-methyltransferase EHMT1 (Homo sapiens) (UniProt Q9H9B1); assay: Inhibition of EHMT1 in human Olaparib-resistant PEO1 cells assessed as reduction in CDC25C phosphorylation at 1 uM for 72 hrs by immunoblot analysis; type: cell-based; summary of the method: as §2
T1 sequence (whole entry): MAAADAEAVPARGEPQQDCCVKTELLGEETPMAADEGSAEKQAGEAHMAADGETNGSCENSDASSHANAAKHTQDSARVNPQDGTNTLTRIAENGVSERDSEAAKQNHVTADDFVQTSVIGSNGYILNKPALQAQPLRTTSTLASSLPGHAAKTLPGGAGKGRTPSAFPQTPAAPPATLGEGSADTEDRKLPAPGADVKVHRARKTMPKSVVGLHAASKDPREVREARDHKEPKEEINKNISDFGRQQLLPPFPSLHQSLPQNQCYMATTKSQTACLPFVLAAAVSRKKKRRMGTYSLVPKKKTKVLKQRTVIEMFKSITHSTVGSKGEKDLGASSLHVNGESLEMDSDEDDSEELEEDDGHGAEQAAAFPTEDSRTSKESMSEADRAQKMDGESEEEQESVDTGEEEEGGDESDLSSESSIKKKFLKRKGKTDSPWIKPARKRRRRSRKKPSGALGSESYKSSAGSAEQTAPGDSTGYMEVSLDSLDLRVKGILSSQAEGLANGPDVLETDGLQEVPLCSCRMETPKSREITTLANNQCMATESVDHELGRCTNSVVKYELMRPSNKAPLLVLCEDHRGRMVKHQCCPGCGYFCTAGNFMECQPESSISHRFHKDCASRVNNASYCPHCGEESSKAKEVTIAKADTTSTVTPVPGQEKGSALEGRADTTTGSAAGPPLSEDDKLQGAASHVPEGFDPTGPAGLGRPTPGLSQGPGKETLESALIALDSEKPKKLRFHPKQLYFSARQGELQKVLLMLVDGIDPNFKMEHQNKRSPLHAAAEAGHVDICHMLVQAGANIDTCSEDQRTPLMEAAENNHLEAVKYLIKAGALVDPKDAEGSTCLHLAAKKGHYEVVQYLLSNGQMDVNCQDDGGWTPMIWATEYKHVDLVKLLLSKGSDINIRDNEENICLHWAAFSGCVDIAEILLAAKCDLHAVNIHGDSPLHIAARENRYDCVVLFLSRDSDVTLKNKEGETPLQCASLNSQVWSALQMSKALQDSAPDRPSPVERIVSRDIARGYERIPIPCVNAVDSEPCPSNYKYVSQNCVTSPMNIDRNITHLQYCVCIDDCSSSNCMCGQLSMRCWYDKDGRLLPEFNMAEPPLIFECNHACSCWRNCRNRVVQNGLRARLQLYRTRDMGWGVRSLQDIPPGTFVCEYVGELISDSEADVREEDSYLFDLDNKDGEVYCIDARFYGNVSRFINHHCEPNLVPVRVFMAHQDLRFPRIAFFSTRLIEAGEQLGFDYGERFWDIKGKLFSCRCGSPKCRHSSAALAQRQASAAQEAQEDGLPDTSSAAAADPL

Olaparib-resistant PEO1 [10] = assay: Induction of cell cycle arrest in human Olaparib-resistant PEO1 cells assessed as accumulation of cells in G2 phase pretreated for 72 hrs by vehicle follwed by compound addition at 1 uM incubated for 72 hrs by propidium iodide staining based flow cytometry analysis (reference value: 20.7%); type: functional
Olaparib-resistant PEO1 [11] = assay: Induction of cell cycle arrest in human Olaparib-resistant PEO1 cells assessed as accumulation of cells in S phase pretreated for 72 hrs by vehicle follwed by compound addition at 1 uM incubated for 72 hrs by propidium iodide staining based flow cytometry analysis (reference value: 21.5%); type: functional
Olaparib-resistant PEO1 [12] = assay: Induction of cell cycle arrest in human Olaparib-resistant PEO1 cells assessed as accumulation of cells in G1 phase pretreated for 72 hrs by vehicle follwed by compound addition at 1 uM incubated for 72 hrs by propidium iodide staining based flow cytometry analysis (reference value: 54.7%); type: functional

COc1cc2c(NC3CCN(C(C)C)CC3)nc(N3CCC(F)(F)CC3)nc2cc1OCCCN1CCCC1
Activity (Olaparib-resistant PEO1 [1]): Active | Activity (Olaparib-resistant PEO1 [2]): Active | Activity (Olaparib-resistant PEO1 [3]): 22.5% | Activity (Olaparib-resistant PEO1 [4]): 23.4% | Activity (Olaparib-resistant PEO1 [5]): 51.7% | Activity (Olaparib-resistant PEO1 [6]): Active | Activity (Olaparib-resistant PEO1 [7]): Active | Activity (Olaparib-resistant PEO1 [8]): Active | inhibition [9]: Active | Activity (Olaparib-resistant PEO1 [10]): 21.5% | Activity (Olaparib-resistant PEO1 [11]): 22.8% | Activity (Olaparib-resistant PEO1 [12]): 53.3%
